Each structure is given as a SMILES string. Some results are limits rather than exact numbers.

IC50 and cytotoxicity data for four compounds are collected here from ChEMBL document CHEMBL1139275, “Design, synthesis, and biological evaluation of biotin-labeled (-)-ternatin, a potent fat-accumulation inhibitor against 3T3-L1 adipocytes” (Bioorg Med Chem Lett, 2009).

The subject of data set [1] is 3T3-L1. The experiment in a line: Inhibition of fat accumulation in mouse 3T3L1 cells after 7 days. The format is functional, cell-based. To be noted: 3T3-L1, 168 h. Summed up: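 3T3-L1 cells were exposed to each sample during differentiation, while untreated controls became fully mature adipocytes. Fat accumulation was expressed relative to the controls, and IC50 was taken as the concentration giving 50% inhibition. Values are means of quadruplicate determinations.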

Data set [2] concerns 3T3-L1. In words: Cytotoxicity against mouse 3T3L1 cells. It counts as cell-based.
Data set [3] is described as follows: Cytotoxicity against mouse 3T3L1 cells at 5.2 uM. To be noted: 3T3-L1 cells, read-out: INH. The format is cell-based.

Turning to `C#CC[C@@H]1C(=O)N[C@H]([C@H](O)C(C)C)C(=O)N[C@H]([C@@H](C)CC)C(=O)N(C)[C@@H](C)C(=O)N(C)[C@@H](CC(C)C)C(=O)N[C@@H](CC(C)C)C(=O)N(C)[C@@H](C)C(=O)N1C`, the IC50 in the data set on 3T3-L1 [1] is 0.019 µM; in the data set on 3T3-L1 [2] it was greater than 5.2 µM. In addition, the cytotoxicity at 5.2 µM in data set [3] is 54%.

Turning to `CC[C@H](C)[C@H]1NC(=O)[C@@H]([C@@H](C)O)NC(=O)[C@@H](C)N(C)C(=O)[C@H](C)N(C)C(=O)[C@H](CC(C)C)NC(=O)[C@H](CC(C)C)N(C)C(=O)[C@H](C)N(C)C1=O`, the IC50 with 3T3-L1 [1] is 3.1 µM.

`CC[C@H](C)[C@H]1NC(=O)[C@@H](CO)NC(=O)[C@@H](C)N(C)C(=O)[C@H](C)N(C)C(=O)[C@H](CC(C)C)NC(=O)[C@H](CC(C)C)N(C)C(=O)[C@H](C)N(C)C1=O` returned a half-maximal inhibitory concentration (IC50) in the data set on 3T3-L1 [1] of 12 µM.

`CC[C@H](C)[C@H]1NC(=O)[C@@H]([C@H](O)C(C)C)NC(=O)[C@@H](Cc2cn(CCOCCOCCNC(=O)CCCC[C@@H]3SC[C@@H]4NC(=O)N[C@@H]43)nn2)N(C)C(=O)[C@H](C)N(C)C(=O)[C@H](CC(C)C)NC(=O)[C@H](CC(C)C)N(C)C(=O)[C@H](C)N(C)C1=O`: the IC50 is 46 µM with 3T3-L1 [1] and greater than 86 µM in the data set with 3T3-L1 [2].

As a reminder, the IC50 is the concentration that inhibits the measured activity by half. Low values mean greater potency in that assay, high ones weaker potency in that assay.
